≈ marks a conversion by molar mass, not a printed value. Calls of active or inactive are those of the source. No cut-off for these calls is given here.
Key:
[1] = Cytotoxicity against HUVEC assessed as maximum tolerated dose for >95% cell viability after 24 hrs by MTT assay; format: cell-based; conditions: human, HUVEC cells; read-out: MTD
Summary of the method: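 Primary human umbilical vein endothelial cells (mild trypsinization), grown in M-199 with 15% heat-inactivated FCS, endothelial cell growth factor and heparin, 5% CO2. Cells attached overnight, then exposed to compounds or DMSO (0.25%) for 24 h; MTT (5 mg/mL in PBS) 4 h, formazan dissolved in DMSO, absorbance 570 nm. Also checked by trypan blue exclusion. Value is highest concentration giving >95% viability; ≥3 experiments in triplicate.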

[2] = system: HUVEC; test: Antiinflammatory activity against TNF-alpha-induced ICAM1 protein expression in HUVEC pretreated for 2 hrs before TNFalpha challenge measured after 16 hrs by whole cell ELISA; format: functional, cell-based; conditions: Homo sapiens
Summary of the method: (§1)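 Primary umbilical cord endothelial cells were pre-incubated 2 h with or without compound, then TNF-α (10 ng/mL) for 16 h (ICAM-1, VCAM-1) or 4 h (E-selectin). Whole-cell ELISA: glutaraldehyde fixation, milk block, primary antibody overnight at 4 °C, peroxidase secondary, OPD substrate, A490. IC50 read from %inhibition vs log concentration plots of three independent experiments. Single-level values were taken at the highest concentration giving >95% viability (MTT, 24 h).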

[3] = system: HUVEC; test: Antiinflammatory activity against TNF-alpha-induced ICAM1 protein expression in HUVEC at maximum tolerated dose pretreated for 2 hrs before TNFalpha challenge measured after 16 hrs by whole cell ELISA; format: functional, Homo sapiens; summary of the method: as §1
[4] = Antiinflammatory activity against TNF-alpha-induced VCAM-1 protein expression in HUVEC by ELISA
[5] = system: HUVEC; test: Antiinflammatory activity against TNF-alpha-induced neutrophil adhesion in HUVEC pretreated for 2 hrs before TNFalpha challenge measured after 6 hrs by calorimetric analysis; format: functional, cell-based; conditions: Homo sapiens
Summary of the method: (§2)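 A confluent endothelial monolayer was pretreated ±compound for 2 h, then given TNF-α (10 ng/mL) for 6 h. Neutrophils from healthy donor blood (dextran sedimentation, Ficoll-Hypaque, hypotonic RBC lysis; 6 × 10^4/well) were added for 1 h at 37 °C under static conditions. After washing, bound cells were detected with OPD/CTAB/aminotriazole substrate at A490. Mean ± SD of 3 independent experiments.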

[6] = system: HUVEC; test: Antiinflammatory activity against TNF-alpha-induced VCAM-1 protein expression in HUVEC at 20 ug/ml pretreated for 2 hrs before TNFalpha challenge measured after 16 hrs by flow cytometry; format: functional; conditions: Homo sapiens
Summary of the method: (§3)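 Endothelial cells were treated ±compound ([…]) for 2 h, then TNF-α (10 ng/mL). E-selectin was read at 4 h, ICAM-1 and VCAM-1 at 16 h. Cells were dislodged, stained with specific or control IgG antibody (30 min, 4 °C) and then FITC anti-mouse IgG. Autofluorescence was subtracted and mean fluorescence intensity taken from three independent experiments.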

[7] = system: HUVEC; test: Antiinflammatory activity against TNF-alpha-induced VCAM-1 protein expression in HUVEC pretreated for 2 hrs before TNFalpha challenge measured after 16 hrs by whole cell ELISA; format: functional, cell-based; conditions: Homo sapiens; summary of the method: as §1
[8] = system: HUVEC; test: Antiinflammatory activity against TNF-alpha-induced ICAM1 protein expression in HUVEC at 20 ug/ml pretreated for 2 hrs before TNFalpha challenge measured after 16 hrs by flow cytometry; format: functional; conditions: Homo sapiens; summary of the method: as §3
[9] = system: HUVEC; test: Antiinflammatory activity against TNF-alpha-induced neutrophil adhesion in HUVEC at 2.5 to 20 ug/ml pretreated for 2 hrs before TNFalpha challenge measured after 6 hrs by calorimetric analysis; format: functional, Homo sapiens; summary of the method: as §2
[10] = system: HUVEC; test: Antiinflammatory activity against LPS-induced VCAM-1 protein expression in HUVEC pretreated for 2 hrs before LPS challenge measured after 16 hrs by whole cell ELISA; format: functional, cell-based; conditions: Homo sapiens
Summary of the method: (§4)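 Primary human umbilical cord endothelial cells (isolated by mild trypsinization, grown in M-199 with 15% heat-inactivated FCS, endothelial cell growth factor, heparin) pre-incubated 2 h with compound, then LPS ([…]) for 4 h (E-selectin) or 16 h (VCAM-1). Cells fixed with 1.0% glutaraldehyde, blocked with 3.0% milk, primary antibody overnight at 4 °C, peroxidase secondary, o-phenylenediamine substrate at pH 4.5, absorbance 490 nm.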

[11] = system: HUVEC; test: Antiinflammatory activity against TNF-alpha-induced E-selectin protein expression in HUVEC at 20 ug/ml pretreated for 2 hrs before TNFalpha challenge measured after 4 hrs by flow cytometry; format: functional; conditions: Homo sapiens; summary of the method: as §3
[12] = system: HUVEC; test: Antiinflammatory activity against TNF-alpha-induced E-selectin protein expression in HUVEC at 2.5 to 20 ug/ml pretreated for 2 hrs before TNFalpha challenge measured after 4 hrs by whole cell ELISA; format: functional, cell-based; conditions: Homo sapiens; summary of the method: as §1
[13] = system: HUVEC; test: Antiinflammatory activity against LPS-induced E-selectin protein expression in HUVEC at 2.5 to 20 ug/ml pretreated for 2 hrs before LPS challenge measured after 4 hrs by whole cell ELISA; format: functional, cell-based; conditions: Homo sapiens; summary of the method: as §4

| SMILES | MNTC at 24 h [1] [µg/mL] | IC50 [2] [mg/L] | inhibition (INH) [3] [%] | also measured |
| --- | --- | --- | --- | --- |
| CCCOC(=O)CCc1cc(OC)c(OC)c(OC)c1 | 120 | 110 (≈ 390 µM) | 62 | – |
| CC(C)OC(=S)/C=C/c1ccccc1 [ISOPROPYL THIONOCINNAMATE] | 35 | 20 (≈ 96.9 µM) | 80 | – |
| CCOC(=O)CCc1cc(OC)c(OC)c(OC)c1 | 110 | 110 (≈ 410 µM) | 50 | – |
| CCSC(=O)/C=C/c1cc(OC)c(OC)c(OC)c1 | 30 | 25 (≈ 88.5 µM) | 65 | – |
| COc1cccc(/C=C/C(=O)OC(C)C)c1O | 120 | – | 30 | – |
| COc1cc(CCC(=O)OC(C)C)cc(OC)c1OC | 65 | – | 40 | – |
| O=C(/C=C/c1ccccc1)Sc1ccccc1 [PHENYL THIOCINNAMATE] | 70 | 55 (≈ 229 µM) | 65 | – |
| CCSC(=O)/C=C/c1cc(OC)ccc1OC | 50 | 35 (≈ 139 µM) | 70 | – |
| O=C(/C=C/c1ccccc1)SCc1ccccc1 [BENZYL THIOCINNAMATE] | 60 | – | 40 | – |
| CCCOC(=O)CCc1ccc(OC)c(OC)c1 | 100 | 90 (≈ 357 µM) | 55 | – |
| COc1ccc(OC)c(/C=C/C(=O)OC(C)C)c1 | 120 | – | 35 | – |
| COc1cc(/C=C/C(=O)SCc2ccccc2)cc(OC)c1OC | 40 | 20 (≈ 58.1 µM) | 75 | – |
| COc1cc(/C=C/C(=O)OC(C)C)cc(OC)c1OC | 65 | 45 (≈ 161 µM) | 80 | – |
| CCCCCCCCOC(=O)/C=C/c1ccccc1 [OCTYL CINNAMATE] | 70 | – | 35 | – |
| CCCOC(=O)/C=C/c1cc(OC)ccc1OC | 120 | 110 (≈ 439 µM) | 55 | – |
| CCOC(=O)/C=C/c1ccccc1 [ETHYL CINNAMATE] | 130 | 95 (≈ 539 µM) | 85 | – |
| CCCCOC(=O)/C=C/c1ccccc1 [BUTYL CINNAMATE] | 140 | 125 (≈ 612 µM) | 55 | – |
| COc1ccc(OC)c(/C=C/C(=O)SCc2ccccc2)c1 | 60 | 60 (≈ 191 µM) | 50 | – |
| CCCOC(=O)/C=C/c1ccccc1 [PROPYL CINNAMATE] | 140 | 100 (≈ 526 µM) | 70 | – |
| CCSC(=O)/C=C/c1ccccc1 [ETHYL THIOCINNAMATE] | 50 | 47 (≈ 244 µM) | 55 | – |
| CCCOC(=O)/C=C/c1cc(OC)c(OC)c(OC)c1 | 120 | 100 (≈ 357 µM) | 62 | – |
| CCCCCCCCSC(=O)/C=C/c1cc(OC)ccc1OC | 50 | – | 30 | – |

| SMILES | MNTC at 24 h [1] [µg/mL] | IC50 [2] [mg/L] | inhibition (INH) [3] [%] | also measured |
| --- | --- | --- | --- | --- |
| CCOC(=S)/C=C/c1cc(OC)ccc1OC | 25 | 15 (≈ 59.4 µM) | 80 | – |
| CC(=O)Oc1ccccc1C(=O)O [ASPIRIN] | – | – | – | IC50 [4]: 6 mM |
| CCCCCCCCSC(=O)CCc1cc(OC)c(OC)c(OC)c1 | 80 | – | 40 | – |
| CCOC(=O)/C=C/c1cc(OC)c(OC)c(OC)c1 | 50 | 25 (≈ 93.9 µM) | 90 | – |
| CCSC(=O)CCc1cc(OC)c(OC)c(OC)c1 | 60 | 60 (≈ 211 µM) | 50 | – |
| CCCOC(=S)/C=C/c1ccccc1 [PROPYL THIONOCINNAMATE] | 80 | 50 (≈ 242 µM) | 75 | – |
| COc1cc(/C=C/C(=O)Sc2ccccc2)cc(OC)c1OC | 50 | 30 (≈ 90.8 µM) | 85 | – |
| COc1cc(CCC(=O)SCc2ccccc2)cc(OC)c1OC | 60 | – | 45 | – |
| CCCSC(=O)/C=C/c1cc(OC)c(OC)c(OC)c1 | 70 | 70 (≈ 236 µM) | 50 | – |
| CCOC(=S)/C=C/c1cc(OC)c(OC)c(OC)c1 | 20 | 10 (≈ 35.4 µM) | 95 | inhibition [5]: Dose-dependent effect; inhibition at 20 µg/mL [6]: > 95%; inhibition [7]: Dose-dependent effect; inhibition at 20 µg/mL [8]: > 95%; IC50 [4]: 0.04 mM; inhibition (INH) [9]: >95%; inhibition [2]: Dose-dependent effect; inhibition [10]: Active; inhibition at 20 µg/mL [11]: > 95%; inhibition [12]: Active; inhibition [13]: Active |
| CCCCCCCCSC(=O)/C=C/c1ccccc1 [OCTYL THIOCINNAMATE] | 60 | – | 45 | – |
| COc1ccc(OC)c(/C=C/C(=O)Oc2ccccc2)c1 | 60 | – | 30 | – |
| CCOC(=S)/C=C/c1ccccc1 [ETHYL THIONOCINNAMATE] | 50 | 22 (≈ 114 µM) | 90 | – |
| COc1cc(/C=C/C(=O)Oc2ccccc2)cc(OC)c1OC | 45 | – | 40 | – |
| CCCOC(=S)/C=C/c1cc(OC)c(OC)c(OC)c1 | 30 | 17 (≈ 57.4 µM) | 80 | – |
| COc1ccc(CCC(=O)OC(C)C)cc1OC | 110 | – | 30 | – |
| Nc1ccc(O)c(C(=O)O)c1 [MESALAMINE] | – | – | – | IC50 [4]: 16 mM |
| CCCSC(=O)/C=C/c1cc(OC)ccc1OC | 50 | 45 (≈ 169 µM) | 55 | – |
| O=C(/C=C/c1ccccc1)OCc1ccccc1 [BENZYL CINNAMATE] | 70 | 70 (≈ 294 µM) | 50 | – |
| CCCCOC(=S)/C=C/c1ccccc1 [BUTYL THIONOCINNAMATE] | 85 | 55 (≈ 250 µM) | 70 | – |
| CCCOC(=S)/C=C/c1cc(OC)ccc1OC | 40 | 25 (≈ 93.9 µM) | 70 | – |
| CCCCCCCCSC(=O)/C=C/c1cc(OC)c(OC)c(OC)c1 | 70 | – | 46 | – |

— ChEMBL document CHEMBL1909575, “Novel natural product-based cinnamates and their thio and thiono analogs as potent inhibitors of cell adhesion molecules on human endothelial cells” (Eur J Med Chem, 2011)
